# B1: Osa-1-4 twister ribozyme (parent)
# chain: CCGCCUAACACUGCCAAUGCCGGUCCCAAGCCCGGAUAAAAGUGGAGGGGGCGG
# Variants of: B1
# Test: self-cleavage, relative activity (ratio to wild type); higher = more cleavage; co-transcriptional
# Method in brief: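 A DNA template encoding a 54-nucleotide twister ribozyme from Oryza sativa was made so that each of the 48 positions downstream of the cleavage site carried 97 % wild-type base and 1 % of each other base. Transcription in vitro ran for 2 h at 37 °C, during which the ribozyme could cleave itself. Reverse transcription used a template-switching oligonucleotide, and the products were PCR-amplified and deep-sequenced. Each read was scored as cleaved or uncleaved by whether upstream sequence was present, and relative activity is the fraction cleaved normalised to wild type.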
row,Variant,self-cleavage
1,CCGCCUGACACUGCCAAUGCCGGUCCCAAGCCCGGAUAAAAGUGGAUGGGGCGG [A7G G47U],0.07
2,CCGCCUGACACUGCCAAUGCCGGUCCCAAGCCCGGAUAAAAGUGGAAGGGGCGG [A7G G47A],0.08
3,CCGCCUGACACUGCCAAUGCCGGUCCCAAGCCCGGAUAAAAGUGGACGGGGCGG [A7G G47C],0.05
4,CCGCCUGACACUCCCAAUGCCGGUCCCAAGCCCGGAUAAAAGUGGAGGGGGCGG [A7G G13C],0.03
5,CCGCCUGACACUUCCAAUGCCGGUCCCAAGCCCGGAUAAAAGUGGAGGGGGCGG [A7G G13U],0.02
6,CCGCCUGACACUACCAAUGCCGGUCCCAAGCCCGGAUAAAAGUGGAGGGGGCGG [A7G G13A],0.06
7,CCGCCUGACACUGCCAAUGCCGGUCCCAAGCCCGGAUAAAAAUGGAGGGGGCGG [A7G G42A],0.13
8,CCGCCUGACACUGCCAAUGCCGGUCCCAAGCCCGGAUAAAAUUGGAGGGGGCGG [A7G G42U],0.05
9,CCGCCUGACACUGCCAAUGCCGGUCCCAAGCCCGGAUAAAACUGGAGGGGGCGG [A7G G42C],0.08
10,CCGCCUGACACUGCCAAUGCCGGUCCCAAGCCGGGAUAAAAGUGGAGGGGGCGG [A7G C33G],0.03
11,CCGCCUGACACUGCCAAUGCCGGUCCCAAGCCAGGAUAAAAGUGGAGGGGGCGG [A7G C33A],0.07
12,CCGCCUGACACUGCCAAUGCCGGUCCCAAGCCUGGAUAAAAGUGGAGGGGGCGG [A7G C33U],0.13
13,CCGCCUGACACUGCCAAUGCCGGUCCCAAGCCCGGAUAAAAGUAGAGGGGGCGG [A7G G44A],0.13
14,CCGCCUGACACUGCCAAUGCCGGUCCCAAGCCCGGAUAAAAGUCGAGGGGGCGG [A7G G44C],0.21
15,CCGCCUGACACUGCCAAUGCCGGUCCCAAGCCCGGAUAAAAGUUGAGGGGGCGG [A7G G44U],0.15
16,CCGCCUGACACUGCCAAUGCCGGUCCCAAGCCCGGAUAAAAGUGUAGGGGGCGG [A7G G45U],0.05
17,CCGCCUGACACUGCCAAUGCCGGUCCCAAGCCCGGAUAAAAGUGCAGGGGGCGG [A7G G45C],0.04
18,CCGCCUGACACUGCCAAUGCCGGUCCCAAGCCCGGAUAAAAGUGAAGGGGGCGG [A7G G45A],0.08
19,CCGCCUGACACUGCCAAUGCCGGUCCCAAGCCCGAAUAAAAGUGGAGGGGGCGG [A7G G35A],0.31
20,CCGCCUGACACUGCCAAUGCCGGUCCCAAGCCCGUAUAAAAGUGGAGGGGGCGG [A7G G35U],0.2
21,CCGCCUGACACUGCCAAUGCCGGUCCCAAGCCCGCAUAAAAGUGGAGGGGGCGG [A7G G35C],0.1
22,CCGCCUUACACUGCAAAUGCCGGUCCCAAGCCCGGAUAAAAGUGGAGGGGGCGG [A7U C15A],0.06
23,CCGCCUUACACUGCUAAUGCCGGUCCCAAGCCCGGAUAAAAGUGGAGGGGGCGG [A7U C15U],0.06
24,CCGCCUUACACUGCGAAUGCCGGUCCCAAGCCCGGAUAAAAGUGGAGGGGGCGG [A7U C15G],0.11
25,CCGCCUGACACUGCCAAUGCCAGUCCCAAGCCCGGAUAAAAGUGGAGGGGGCGG [A7G G22A],0.18

row,Variant,self-cleavage
1,CCGCCUGACACUGCCAAUGCCCGUCCCAAGCCCGGAUAAAAGUGGAGGGGGCGG [A7G G22C],0.08
2,CCGCCUGACACUGCCAAUGCCUGUCCCAAGCCCGGAUAAAAGUGGAGGGGGCGG [A7G G22U],0.1
3,CCGCCUGACACUGCCAAUGCCGGUCCCAAGCCCGGAUAAAAGUGGAGGGUGCGG [A7G G50U],0.16
4,CCGCCUGACACUGCCAAUGCCGGUCCCAAGCCCGGAUAAAAGUGGAGGGAGCGG [A7G G50A],0.17
5,CCGCCUGACACUGCCAAUGCCGGUCCCAAGCCCGGAUAAAAGUGGAGGGCGCGG [A7G G50C],0.16
6,CCGCCUUAAACUGCCAAUGCCGGUCCCAAGCCCGGAUAAAAGUGGAGGGGGCGG [A7U C9A],0.05
7,CCGCCUUAGACUGCCAAUGCCGGUCCCAAGCCCGGAUAAAAGUGGAGGGGGCGG [A7U C9G],0.05
8,CCGCCUUAUACUGCCAAUGCCGGUCCCAAGCCCGGAUAAAAGUGGAGGGGGCGG [A7U C9U],0.04
9,CCGCCUGACACUGCCAAUGCCGGUCCCAAGCCCGGAUAAAAGUGGAGGGGGGGG [A7G C52G],0.32
10,CCGCCUGACACUGCCAAUGCCGGUCCCAAGCCCGGAUAAAAGUGGAGGGGGAGG [A7G C52A],0.29
11,CCGCCUGACACUGCCAAUGCCGGUCCCAAGCCCGGAUAAAAGUGGAGGGGGUGG [A7G C52U],0.55
12,CCGCCUUACACUGCCAAUGCCGGUCCCAAGCCCGGAUAAAAGUGGAGGGGGCGG [A7U],0.07
13,CCGCCUGACACUGCCAAUGCCGGUCCCAAACCCGGAUAAAAGUGGAGGGGGCGG [A7G G30A],0.04
14,CCGCCUGACACUGCCAAUGCCGGUCCCAAUCCCGGAUAAAAGUGGAGGGGGCGG [A7G G30U],0.05
15,CCGCCUGACACUGCCAAUGCCGGUCCCAACCCCGGAUAAAAGUGGAGGGGGCGG [A7G G30C],0.03
16,CCGCCUGACACUGCCAAUCCCGGUCCCAAGCCCGGAUAAAAGUGGAGGGGGCGG [A7G G19C],0.06
17,CCGCCUGACACUGCCAAUACCGGUCCCAAGCCCGGAUAAAAGUGGAGGGGGCGG [A7G G19A],0.15
18,CCGCCUGACACUGCCAAUUCCGGUCCCAAGCCCGGAUAAAAGUGGAGGGGGCGG [A7G G19U],0.07
19,CCGCCUGACACUGCCAAUGCCGGUCCCAAGCCCGGAUAAAAGUGGAGGGGGCGU [A7G G54U],0.36
20,CCGCCUGACACUGCCAAUGCCGGUCCCAAGCCCGGAUAAAAGUGGAGGGGGCGC [A7G G54C],0.17
21,CCGCCUGACACUGCCAAUGCCGGUCCCAAGCCCGGAUAAAAGUGGAGGGGGCGA [A7G G54A],0.19
22,CCGCCUGACACUGCCAAUGCCGGUCCCAAGCCCGGAUAAAAGUGGAGGUGGCGG [A7G G49U],0.05
23,CCGCCUGACACUGCCAAUGCCGGUCCCAAGCCCGGAUAAAAGUGGAGGCGGCGG [A7G G49C],0.05
24,CCGCCUGACACUGCCAAUGCCGGUCCCAAGCCCGGAUAAAAGUGGAGGAGGCGG [A7G G49A],0.07
